Sampled rows, rich in hits. Any-hit rate of the full collection: about 1.9%.
PP1 counter: PP1-alpha (human) inhibition in PP5 counter-screen; P62136; inhibition, % at 6.7 µM; 320,000 compounds, 0.9% hits; purified PP1alpha, OMFP fluorescence;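 active means inhibition above the mean inhibition of all tested compounds plus 3 SD, computed separately for each screening campaign, cut at about 15% in these data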
Scp1 inh: Scp-1 (human) phosphatase inhibition; Q9GZU7; Recombinant Scp1, phosphopeptide, malachite green phosphate absorbance; inhibition, % at 20 µM; 340,000 compounds, 0.88% hits; AID 493091;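 active means inhibition above about 50% at 20 µM, limit read from the data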;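 further: plate controls were DMSO wells with enzyme for no effect and wells lacking enzyme for full effect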
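assay system = SCP-1 phosphatase catalytic domain, residues 76-261 | buffer or medium = 50 mM Tris acetate pH 5.5, 0.005% Tween-20, 10 mM MgCl2 | incubation = enzyme reaction 45 min at room temperature, colour 5 min, stabilisation 30 min | signal = Phosphate-binding colour reagent, absorbance read at 630 nm | measure = % inhibition at 20 µM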
PP5 inh: PP5 (human) phosphatase inhibition; 320,000 compounds, 0.18% hits; inhibition, % at 6.7 µM; purified PP5c, OMFP substrate fluorescence; AID 1987;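 active means inhibition above the campaign's mean inhibition across all tested compounds plus 3 SD, cut at about 9.5% in these data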;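 further: 0% = DMSO only and 100% = 100 µM cantharidin control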
STEP inh: STEP (human) phosphatase inhibition | 360,000 compounds, 0.25% hits | inhibition, % at 20 µM | recombinant STEP, OMFP fluorogenic substrate, fluorescence | P54829;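 active means inhibition at 20 µM, scaled per plate between control wells, above about 37%, limit read from the data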;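 further: 0% = DMSO with enzyme and substrate and 100% = substrate only without enzyme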
Target sequence (P54829 whole entry, looked up): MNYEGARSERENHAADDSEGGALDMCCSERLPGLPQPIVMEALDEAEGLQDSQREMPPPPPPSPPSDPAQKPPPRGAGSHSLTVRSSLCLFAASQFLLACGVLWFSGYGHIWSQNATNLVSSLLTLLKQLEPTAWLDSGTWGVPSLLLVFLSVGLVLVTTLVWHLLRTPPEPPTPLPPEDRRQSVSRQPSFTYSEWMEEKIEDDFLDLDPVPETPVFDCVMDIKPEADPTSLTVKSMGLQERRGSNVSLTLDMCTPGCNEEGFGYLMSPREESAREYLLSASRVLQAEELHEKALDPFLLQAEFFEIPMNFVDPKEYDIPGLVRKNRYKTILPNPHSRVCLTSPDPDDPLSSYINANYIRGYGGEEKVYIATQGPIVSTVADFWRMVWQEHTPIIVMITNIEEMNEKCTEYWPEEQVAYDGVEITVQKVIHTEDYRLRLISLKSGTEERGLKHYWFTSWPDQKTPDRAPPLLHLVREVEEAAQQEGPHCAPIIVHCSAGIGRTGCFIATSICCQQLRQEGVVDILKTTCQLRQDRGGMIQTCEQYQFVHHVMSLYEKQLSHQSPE
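Assay system: isolated STEP enzyme. Buffer or medium: pH 6.0 Bis-Tris with DTT and Tween 20. Also added: fluorogenic phosphatase substrate OMFP at 25 µM final. Dosing: 20 µM, 1% DMSO. Timing: 20 min reaction, room temperature, in the dark. Measured by: fluorescence intensity, excitation 480 nm, emission 540 nm. Evaluation: normalized % inhibition.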
LMPTP inh: LMPTP (human) inhibition | P24666 | recombinant LMPTP-A, OMFP fluorogenic substrate, fluorescence intensity | inhibition, % at 20 µM | 360,000 compounds, 0.22% hits | AID 651560;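 active means compounds that cut the enzyme signal by at least half of the control window in the single-dose screen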;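 further: plate controls were DMSO wells with enzyme plus substrate for no effect and substrate without enzyme for full effect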
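Test system: LMPTP-A, protein tyrosine phosphatase of low molecular weight; Input: 0.625 nM enzyme; Incubation: 50 min dark incubation at room temperature; Signal: endpoint fluorescence intensity from OMFP dephosphorylation; Read-out basis: % inhibition versus control wells.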
PP1 inh confirm: human PP1 phosphatase inhibition, confirmation; shares compounds with PP1 counter; purified PP1alpha, OMFP substrate fluorescence; inhibition, % at 6.7 µM; 1,900 compounds, 52% hits; AID 2358;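 active means mean PP1 inhibition above a set limit taken from the earlier primary screen, cut at about 15% in these data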
PP5 counter: PP5 phosphatase inhibition, counter-screen for PP1 inhibitors; inhibition, % at 6.7 µM; 1,900 compounds, 4% hits; shares compounds with PP1 counter; purified PP5c, OMFP fluorescence;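 active means mean PP5 inhibition over triplicate wells above about 9.5% taken from the earlier PP1 screen, limit read from the data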
The depositor's hits bear a star.

C=CCN(CC=C)Cc1cc(=O)oc2cc(OC)c(Cl)cc12 was read as STEP inh 3 and LMPTP inh 0.
Screening CC[N+]1(C)CCC(=C2c3ccccc3CC(=O)c3sccc32)CC1 (stereo not drawn) returned PP1 counter -1, Scp1 inh 0, PP5 inh 2, STEP inh 0 and LMPTP inh 0.
Screening O=C(C[n+]1cc(-c2ccc(Cl)cc2)n2c1CCC2)Nc1nc(-c2ccc(F)cc2)cs1 returned PP1 counter 21*, Scp1 inh 17, PP5 inh 4, STEP inh -4, LMPTP inh -1, PP1 inh confirm -8 and PP5 counter 1.
Screening CCN(CC)CCNC(=O)c1cc2ccccc2nc1Cl returned PP1 counter -2, Scp1 inh 8, PP5 inh 2, STEP inh 0 and LMPTP inh 0.
c1ccc(CNc2nc(NCc3ccccc3)c3ccccc3n2)cc1 was read as PP1 counter 34*, Scp1 inh 7, PP5 inh 4, STEP inh 33, LMPTP inh 5, PP1 inh confirm 23* and PP5 counter 2.
S=c1[nH]nc(COc2ccccc2)n1/N=C/c1ccc(Br)cc1 was read as PP1 counter 0, Scp1 inh -4, PP5 inh 0, STEP inh 3 and LMPTP inh 2.
COc1cccc(N2CCN(C(=O)CC(NC(=O)c3ccccc3)c3ccccc3)CC2)c1 (stereo not drawn) was read as PP1 counter -2, Scp1 inh -3, PP5 inh 1, STEP inh -2 and LMPTP inh -1.
Screening CCCCCCCCCCCCCCCC[N+](C)(C)CC returned PP1 counter 20*, Scp1 inh 9, PP5 inh 3, STEP inh 3, LMPTP inh -4, PP1 inh confirm -11 and PP5 counter 2.
`N#Cc1cc2c(nc1SC1CC(=O)N(c3ccccc3)C1=O)CCC2` (stereo not drawn) gave PP1 counter -5, Scp1 inh -10, PP5 inh 6, STEP inh -1 and LMPTP inh -1.
For O=C(O)C1C2CCC(O2)C1C(=O)Nc1ccc(O)cc1 (stereo not drawn) the results were PP1 counter 27*, Scp1 inh -3, PP5 inh 43*, STEP inh -5, LMPTP inh -1, PP1 inh confirm 5 and PP5 counter 18*.
Screening CC(=O)OCC(=O)C1CCC2C3CC=C4CC(O)CCC4(C)C3CCC12C (stereo not drawn) returned PP1 counter -1, Scp1 inh -12, PP5 inh 1, STEP inh -3 and LMPTP inh 0.
For CCCCCCN(C(=O)CCCCCN1C(=O)NC(c2cccc([N+](=O)[O-])c2)C(C(=O)OCc2ccccc2)=C1C)C(C(=O)NCCCC)c1ccc(OCC(=O)OC)c(C(=O)OC)c1 (stereo not drawn) the results were PP1 counter 36*, PP5 inh 6, PP1 inh confirm 37* and PP5 counter 5.
Screening CCOC(=O)N1CCN(C(=O)CSc2ncnc3sccc23)CC1 returned Scp1 inh -3, STEP inh 2 and LMPTP inh 0.
For COc1ccc(C2C(C#N)=C(N)N(c3sc4c(c3C#N)CCCC4)C3=C2C(=O)CC(C)(C)C3)cc1 (stereo not drawn) the results were PP1 counter 7, Scp1 inh -10, PP5 inh 2, STEP inh -4 and LMPTP inh 1.
C#CCn1c(=NC(=O)c2sc3ccccc3c2Cl)sc2cc(S(N)(=O)=O)ccc21 was read as PP1 counter 28*, Scp1 inh -37, PP5 inh 0, STEP inh -2, LMPTP inh 40, PP1 inh confirm 34* and PP5 counter -5.
Screening O=C(COc1ccc(-c2ccccc2)cc1)N/N=C/c1ccccc1Br returned PP1 counter 18*, Scp1 inh -3, PP5 inh 6, STEP inh -2, LMPTP inh 5, PP1 inh confirm 3 and PP5 counter -1.
O=C1NC(c2ccc3c(c2)OCO3)Oc2ccccc21 (stereo not drawn) was read as PP1 counter -5, Scp1 inh 0, PP5 inh 1, STEP inh -2 and LMPTP inh -1.
Screening COc1cnc(-c2ccccn2)nc1NC(C)C returned PP1 counter 4, Scp1 inh -11, PP5 inh 1, STEP inh 3 and LMPTP inh 0.
For COc1ccc(CNC(=O)c2noc3c2CCCCC3)cc1 the results were PP1 counter -4, Scp1 inh -11, PP5 inh 0, STEP inh -4 and LMPTP inh -1.
NC(=O)c1ccc(NC(=O)COC(=O)/C=C/c2cn(-c3ccccc3)nc2-c2cccnc2)cc1 was read as PP1 counter 23*, Scp1 inh 4, PP5 inh 2, STEP inh -2, LMPTP inh 0, PP1 inh confirm 19* and PP5 counter -1.
Screening CC(OC(=O)c1ccc(NC(=O)CC#N)cc1)C(=O)Nc1ccc(Oc2ccccc2)cc1 (stereo not drawn) returned PP1 counter 20*, PP5 inh 0, STEP inh 5, LMPTP inh 0, PP1 inh confirm 8 and PP5 counter -6.
CCOC(=O)c1c(N2C(=O)Nc3cc(Cl)c(Cl)cc3N2O)sc2c1CCCCC2 was read as PP1 counter 19*, Scp1 inh -6, PP5 inh 3, STEP inh 13, LMPTP inh 1, PP1 inh confirm 17* and PP5 counter 0.
`COC(=O)C1=C(CSc2nc3c(cc2C#N)CN(C)CC3)OC(N)=C(C#N)C1c1ccc(F)cc1` (stereo not drawn) gave PP1 counter 18*, Scp1 inh -6, PP5 inh 5, STEP inh -2, LMPTP inh 3, PP1 inh confirm 5 and PP5 counter 5.
`Cn1c(SCC(=O)Nc2ccc3nc(SCC(=O)NC4CC4)sc3c2)nnc1-c1ccccc1` gave PP1 counter 0, Scp1 inh -3, PP5 inh 1, STEP inh 6 and LMPTP inh 0.
CCOc1ccc(CN2CCNC(=O)C2CC(=O)NC2CCCCCC2)cc1 (stereo not drawn) was read as PP1 counter 18*, Scp1 inh -5, PP5 inh 2, STEP inh -3, LMPTP inh -1, PP1 inh confirm -5 and PP5 counter -3.
CCCCCCN(C(=O)CCCCCN1C(=O)NC(c2ccc([N+](=O)[O-])cc2)C(C(=O)OCc2ccccc2)=C1C)C(C(=O)NCCCC)c1ccc(OCC(=O)OC)c(C(=O)OC)c1 (stereo not drawn) was read as PP1 counter 23*, PP5 inh 4, PP1 inh confirm 34* and PP5 counter 2.
Screening c1ccc(CNc2nc(-c3ccccc3)nc3ccccc23)cc1 returned PP1 counter 8, Scp1 inh 6, PP5 inh 5, STEP inh 2 and LMPTP inh 42.

Screens as filed in PubChem.
